Data taken from ChEMBL document CHEMBL3102698, “New highly toxic bile acids derived from deoxycholic acid, chenodeoxycholic acid and lithocholic acid” (Bioorg Med Chem, 2014).
The source made the active and inactive calls. The rule behind the calls is not given here.

Experiments:
HT-1080 [1] = assay: Induction of necrosis in human HT1080 cells at 50 to 100 uM after 24 hrs by annexin V-FITC/propidium iodide staining-based flow cytometric analysis; format: functional, cell-based
Summary of the method: (§1)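 Cells grown to 80% confluence, exposed 24 h in serum-free medium, with vehicle-only controls. Harvested cells washed and resuspended in binding buffer, then stained with annexin V-FITC and propidium iodide 15 min at rt in the dark. Read by flow cytometry within 5 min. Annexin V−/PI+ cells scored necrotic and annexin V+ cells apoptotic; quadrant percentages reported.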

Caco-2 [2] = assay: Cytotoxicity against human Caco2 cells assessed as cell viability at 100 uM after 24 hrs by MTT assay in presence of antioxidant N-acetyl cysteine; format: functional, cell-based
Summary of the method: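 Caco-2 grown to 70% confluence, serum-starved 1 h, then treated 24 h serum-free with compound plus 1 mM NAC; DMSO vehicle at most 0.5%. MTT 0.5 mg/mL for 3 h at 37 °C, formazan dissolved in DMSO, OD 540 nm. Viability expressed as % of untreated cells; n = 3.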

Caco-2 [3] = assay: Cytotoxicity against human Caco2 cells assessed as cell viability after 24 hrs by MTT assay; format: functional, cell-based; details: Caco-2, 24 h
Summary of the method: (§2)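 Cells grown to 70% confluence (Caco-2 seeded 8 × 10^3/well, HT1080 12 × 10^4/well), serum-starved 1 h, then exposed 24 h serum-free to 0.1-1000 µM (DMSO ≤0.5%). MTT 0.5 mg/mL added for 3 h at 37 °C; formazan dissolved in DMSO, OD read at 540 nm. Viability taken as % of untreated OD. IC50 fitted from eight concentration levels, at least three experiments in triplicate.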

Caco-2 [4] = assay: Induction of necrosis in human Caco2 cells at 50 to 100 uM after 24 hrs by annexin V-FITC/propidium iodide staining-based flow cytometric analysis; format: functional, cell-based; summary of the method: as §1
[5] = Cytotoxicity against human HT1080 cells assessed as cell viability after 24 hrs by MTT assay; format: functional, cell-based; details: HT-1080, 24 h; summary of the method: as §2
Caco-2 [6] = assay: Induction of ROS production in human Caco2 cells at 10 uM after 0.5 to 24 hrs by 2',7'-dichlorfluorescein-diacetate staining-based fluorescence assay; format: functional, cell-based
Summary of the method: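 Caco-2 at 70-80% confluence exposed in serum-free medium for 30 min or 24 h (compounds 10 µM, natural bile acids 100 µM). Medium then replaced with 100 µM 2',7'-dichlorofluorescein diacetate for 30 min at 37 °C, cells washed with PBS, fluorescence read at ex 490/em 530 nm. Signal expressed relative to vehicle and corrected for MTT viability; n = 3.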

Caco-2 [7] = assay: Cytotoxicity against human Caco2 cells assessed as cell viability at 10 uM after 24 hrs by MTT assay in presence of antioxidant N-acetyl cysteine; format: functional, cell-based
Summary of the method: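 MTT viability run on Caco-2 with and without 1 mM N-acetyl cysteine co-incubation. Compounds at 10 µM, natural bile acids at 100 µM, 24 h serum-free after 1 h serum starvation. MTT 0.5 mg/mL for 3 h at 37 °C, then DMSO solubilisation and OD at 540 nm, expressed as % of untreated; n = 3.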

HT-1080 [8] = assay: Induction of necrosis in human HT1080 cells up to 500 uM after 24 hrs by annexin V-FITC/propidium iodide staining-based flow cytometric analysis; format: functional, cell-based; summary of the method: as §1
Caco-2 [9] = assay: Induction of necrosis in human Caco2 cells up to 500 uM after 24 hrs by annexin V-FITC/propidium iodide staining-based flow cytometric analysis; format: functional, cell-based; summary of the method: as §1
[10] = Cytotoxicity against human HET-1A cells; format: cell-based
Caco-2 [11] = assay: Induction of apoptosis in human Caco2 cells at 3.125 to 100 uM after 24 hrs by annexin V-FITC/propidium iodide staining-based flow cytometric analysis; format: functional, cell-based
Summary of the method: (§3)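 Caco-2 or HT1080 grown to 80% confluence, then treated 24 h in serum-free medium (vehicle controls run in parallel) at seven concentrations. Cells collected, washed and resuspended in binding buffer, stained with annexin V-FITC plus propidium iodide for 15 min at rt in the dark, and analysed within 5 min. Quadrants scored: annexin+/PI− early apoptotic, double-positive late apoptotic, PI+ only dead.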

HT-1080 [12] = assay: Induction of apoptosis in human HT1080 cells at 3.125 to 100 uM after 24 hrs by annexin V-FITC/propidium iodide staining-based flow cytometric analysis; format: functional, cell-based; summary of the method: as §3
HT-1080 [13] = assay: Induction of necrosis in human HT1080 cells at 3.125 to 100 uM after 24 hrs by annexin V-FITC/propidium iodide staining-based flow cytometric analysis; format: functional, cell-based; summary of the method: as §3
Caco-2 [14] = assay: Cytotoxicity against human Caco2 cells assessed as cell viability at 50 uM after 24 hrs by MTT assay relative to control; format: functional; details: Caco-2, 24 h, read-out: Activity

## C[C@H](CCC(=O)O)[C@H]1CC[C@H]2[C@@H]3CC[C@@H]4C[C@H](O)CC[C@]4(C)[C@H]3CC[C@]12C [LITHOCHOLIC ACID]
HT-1080 [1]
  Activity: Active
Caco-2 [2]
  Activity: inactive
Caco-2 [3]
  IC50: 56 µM
Caco-2 [4]
  Activity: Active
[5]
  IC50: 23 µM

## C[C@H](CCC(N)=O)[C@H]1CC[C@H]2[C@@H]3CC[C@@H]4C[C@H](N=[N+]=[N-])CC[C@]4(C)[C@H]3C[C@H](O)[C@]12C
Caco-2 [6]
  Activity: Active
Caco-2 [3]
  IC50: 12.6 µM
Caco-2 [7]
  Activity: inactive
[5]
  IC50: 10 µM

## C[C@H](CCC(=O)O)[C@H]1CC[C@H]2[C@@H]3[C@H](O)C[C@@H]4C[C@H](O)CC[C@]4(C)[C@H]3CC[C@]12C [CHENODIOL]
HT-1080 [8]
  Activity: inactive
Caco-2 [3]
  IC50: 106 µM
Caco-2 [9]
  Activity: inactive
[5]
  IC50: 130 µM

## C[C@H](CCC(=O)O)[C@H]1CC[C@H]2C3=CC[C@@H]4C[C@H](O)CC[C@]4(C)[C@H]3CC[C@]12C
Caco-2 [3]
  IC50: > 100 µM

## C[C@H](CCC(=O)O)[C@H]1CC[C@H]2[C@@H]3CC[C@@H]4C[C@@H](N=[N+]=[N-])CC[C@]4(C)[C@H]3C[C@H](O)[C@]12C
[10]
  EC50: 97 µM

## CCCNC(=O)CC[C@@H](C)[C@H]1CC[C@H]2[C@@H]3CC[C@@H]4C[C@@H](N=[N+]=[N-])CC[C@]4(C)[C@H]3CC[C@]12C
Caco-2 [3]
  IC50: > 1000 µM
[5]
  IC50: > 200 µM

## C[C@H](CCC(N)=O)[C@H]1CC[C@H]2[C@@H]3CC[C@@H]4C[C@H](O)CC[C@]4(C)[C@H]3C[C@H](O)[C@]12C
[10]
  EC50: 39 µM

## C[C@H](CCC(=O)NC1CC1)[C@H]1CC[C@H]2[C@@H]3CC[C@@H]4C[C@H](N=[N+]=[N-])CC[C@]4(C)[C@H]3C[C@H](O)[C@]12C
Caco-2 [3]
  IC50: 2.3 µM
Caco-2 [7]
  Activity: inactive
[5]
  IC50: 5.7 µM

## C[C@H](CCC(N)=O)[C@H]1CC[C@H]2[C@@H]3CC[C@@H]4C[C@@H](N=[N+]=[N-])CC[C@]4(C)[C@H]3C[C@H](O)[C@]12C
Caco-2 [3]
  IC50: 10.7 µM
[5]
  IC50: 3.6 µM

## C[C@H](CCC(=O)O)[C@H]1CC[C@H]2[C@@H]3CC[C@@H]4C[C@@H](N=[N+]=[N-])CC[C@]4(C)[C@H]3CC[C@]12C
Caco-2 [11]
  Activity: Active
Caco-2 [3]
  IC50: > 250 µM
HT-1080 [12]
  Activity: Active
[5]
  IC50: 21.3 µM

## C[C@H](CCC(=O)O)[C@H]1CC[C@H]2[C@@H]3[C@H](O)C[C@@H]4C[C@H](N=[N+]=[N-])CC[C@]4(C)[C@H]3CC[C@]12C
Caco-2 [3]
  IC50: 43.7 µM
[5]
  IC50: 26.2 µM

## C[C@H](CCC(=O)O)[C@H]1CC[C@H]2[C@@H]3[C@@H](O)C[C@@H]4C[C@H](O)CC[C@]4(C)[C@H]3CC[C@]12C
Caco-2 [2]
  Activity: inactive

## C[C@H](CCC(=O)NC1CC1)[C@H]1CC[C@H]2[C@@H]3CC[C@@H]4C[C@@H](N=[N+]=[N-])CC[C@]4(C)[C@H]3CC[C@]12C
Caco-2 [3]
  IC50: > 100 µM
[5]
  IC50: > 100 µM

## CC(=O)O[C@@H]1C[C@@H]2C[C@@H](N=[N+]=[N-])CC[C@]2(C)[C@H]2CC[C@]3(C)[C@@H]([C@H](C)CCC(=O)O)CC[C@H]3[C@H]12
Caco-2 [3]
  IC50: 15.6 µM

## C[C@H](CCC(=O)NC1CC1)[C@H]1CC[C@H]2[C@@H]3[C@H](O)C[C@@H]4C[C@@H](N=[N+]=[N-])CC[C@]4(C)[C@H]3CC[C@]12C
Caco-2 [6]
  Activity: Active
Caco-2 [3]
  IC50: 7.6 µM
Caco-2 [7]
  Activity: inactive
[5]
  IC50: 3.2 µM

## C[C@H](CCC(=O)NC1CC1)[C@H]1CC[C@H]2[C@@H]3CC[C@@H]4C[C@@H](N=[N+]=[N-])CC[C@]4(C)[C@H]3C[C@H](O)[C@]12C
Caco-2 [3]
  IC50: 6.3 µM
HT-1080 [12]
  Activity: Active
Caco-2 [7]
  Activity: inactive
[5]
  IC50: 1.9 µM

## C[C@H](CCC(N)=O)[C@H]1CC[C@H]2[C@@H]3[C@H](O)C[C@@H]4C[C@@H](N=[N+]=[N-])CC[C@]4(C)[C@H]3CC[C@]12C
Caco-2 [6]
  Activity: Active
Caco-2 [3]
  IC50: 9.8 µM
Caco-2 [7]
  Activity: inactive
[5]
  IC50: 6.9 µM

## CC(=O)O[C@@H]1C[C@@H]2C[C@@H](N=[N+]=[N-])CC[C@]2(C)[C@H]2CC[C@]3(C)[C@@H]([C@H](C)CCC(=O)NC4CC4)CC[C@H]3[C@H]12
Caco-2 [3]
  IC50: 6.2 µM

## C[C@H](CCC(N)=O)[C@H]1CC[C@H]2[C@@H]3CC[C@@H]4C[C@@H](N=[N+]=[N-])CC[C@]4(C)[C@H]3CC[C@]12C
Caco-2 [3]
  IC50: > 500 µM
HT-1080 [13]
  Activity: Active
[5]
  IC50: 13.1 µM

## C[C@H](CCC(=O)NC1CC1)[C@H]1CC[C@H]2C3=CC[C@@H]4C[C@H](O)CC[C@]4(C)[C@H]3CC[C@]12C
Caco-2 [3]
  IC50: 9.5 µM

## C[C@H](CCC(N)=O)[C@H]1CC[C@H]2C3=CC[C@@H]4C[C@H](O)CC[C@]4(C)[C@H]3CC[C@]12C
Caco-2 [3]
  IC50: > 100 µM

## C[C@H](CCC(=O)NC1CCCCC1)[C@H]1CC[C@H]2[C@@H]3CC[C@@H]4C[C@@H](N=[N+]=[N-])CC[C@]4(C)[C@H]3CC[C@]12C
Caco-2 [3]
  IC50: > 1000 µM
[5]
  IC50: > 1000 µM

## C[C@H](CCC(=O)NC1CCCCC1)[C@H]1CC[C@H]2[C@@H]3CC[C@@H]4C[C@@H](N=[N+]=[N-])CC[C@]4(C)[C@H]3C[C@H](O)[C@]12C
Caco-2 [3]
  IC50: > 1000 µM
[5]
  IC50: > 100 µM

## C[C@H](CCC(=O)NCc1ccccc1)[C@H]1CC[C@H]2[C@@H]3CC[C@@H]4C[C@@H](N=[N+]=[N-])CC[C@]4(C)[C@H]3CC[C@]12C
Caco-2 [3]
  IC50: > 100 µM
[5]
  IC50: > 100 µM

## C[C@H](CCC(=O)NCc1ccccc1)[C@H]1CC[C@H]2[C@@H]3CC[C@@H]4C[C@@H](N=[N+]=[N-])CC[C@]4(C)[C@H]3C[C@H](O)[C@]12C
Caco-2 [6]
  Activity: Active
Caco-2 [3]
  IC50: > 1000 µM
[5]
  IC50: > 500 µM

## CCCNC(=O)CC[C@@H](C)[C@H]1CC[C@H]2[C@@H]3CC[C@@H]4C[C@@H](N=[N+]=[N-])CC[C@]4(C)[C@H]3C[C@H](O)[C@]12C
Caco-2 [6]
  Activity: Active
[5]
  IC50: 6.3 µM
Caco-2 [14]
  viability at 50 µM: 60%

## C[C@H](CCC(=O)O)[C@H]1CC[C@H]2[C@@H]3[C@H](O)C[C@@H]4C[C@@H](N=[N+]=[N-])CC[C@]4(C)[C@H]3CC[C@]12C
Caco-2 [3]
  IC50: 40.3 µM
[5]
  IC50: 23.6 µM

## CC(=O)O[C@@H]1C[C@@H]2C[C@@H](N=[N+]=[N-])CC[C@]2(C)[C@H]2CC[C@]3(C)[C@@H]([C@H](C)CCC(N)=O)CC[C@H]3[C@H]12
Caco-2 [3]
  IC50: 5.5 µM
